The text below walks through data of ChEMBL document CHEMBL1158610, “5-arylamino-1,2,4-triazin-6(1H)-one CRF1 receptor antagonists” (Bioorg Med Chem Lett, 2010).

pIC50: −log10 of the molar value.

In the first data set the target is T1, Corticotropin-releasing factor receptor 1 (Rattus norvegicus, UniProt P35353).
T1 sequence (P35353 whole entry): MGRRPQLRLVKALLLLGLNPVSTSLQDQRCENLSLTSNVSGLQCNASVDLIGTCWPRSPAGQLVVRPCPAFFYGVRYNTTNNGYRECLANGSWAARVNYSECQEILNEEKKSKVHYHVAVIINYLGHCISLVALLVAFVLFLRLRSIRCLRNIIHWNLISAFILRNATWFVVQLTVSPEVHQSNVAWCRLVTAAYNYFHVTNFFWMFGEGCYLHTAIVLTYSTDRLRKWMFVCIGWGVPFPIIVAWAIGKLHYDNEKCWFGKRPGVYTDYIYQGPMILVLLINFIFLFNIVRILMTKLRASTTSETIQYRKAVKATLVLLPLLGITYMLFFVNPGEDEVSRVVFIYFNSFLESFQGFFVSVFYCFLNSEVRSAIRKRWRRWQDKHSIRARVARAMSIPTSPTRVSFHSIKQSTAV
The experiment in a line: Displacement of [125I]Tyr-ovine CRF from rat CRF1 receptor. The procedure, abridged:
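Rat frontal cortex homogenate; inhibition of specific [¹²⁵I]Tyr-ovine-CRF binding measured across a titration of test compound to give IC50. Values are means of three experiments, with standard deviation.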
On the technique in general: Loss of bound radioactivity is the signal in a displacement assay; it reports binding, not function.
Turning to `COCC(C1CC1)n1nc(C)nc(Nc2cc(C)c(OC(F)F)nc2C)c1=O` (configuration not stated), the pIC50 (as a rule, −log10 of the IC50, conventionally taken in molar units) is 8.96.
On the same count and under the same terms, the result for `COc1cc(C)c(Nc2nc(C)nn(C(C)C3CC3)c2=O)cc1C` (configuration not stated) reads 8.30; that for `Cc1nc(Nc2c(C)cc(Cl)cc2Cl)c(=O)n(C(C)C2CC2)n1` (configuration not stated), 7.48.
With `Cc1nc(Nc2c(Cl)cc(OC(F)F)cc2Cl)c(=O)n(C(C)C2CC2)n1` (configuration not stated), the pIC50 was 8.00.
Still for that read-out and setting: the result for `CCC(C1CC1)n1nc(C)nc(Nc2c(Cl)cc(C(F)(F)F)cc2Cl)c1=O` (configuration not stated) reads 8.20; that for `Cc1nc(Nc2c(Cl)cc(OC(F)(F)F)cc2Cl)c(=O)n(C(C)C2CC2)n1` (configuration not stated), 7.41.
On the same count and under the same terms, the result for `COCC(C1CC1)n1nc(C)nc(Nc2ccc(OC)nc2C(F)(F)F)c1=O` (configuration not stated) reads 8.43; that for `COC[C@@H](C1CC1)n1nc(C)nc(Nc2cc(C)c(OC(F)F)nc2C)c1=O`, 8.96.
For `COC[C@@H](C1CC1)n1nc(C)nc(Nc2c(Cl)cc(OC(F)F)cc2Cl)c1=O`, the pIC50 is 7.64.
Still for that read-out and setting: the result for `Cc1nc(Nc2c(Cl)cc(OC(F)F)cc2Cl)c(=O)n([C@H](C)C2CC2)n1` reads 7.89; that for `COCC(C1CC1)n1nc(C)nc(Nc2cc(C)c(OC)nc2C)c1=O` (configuration not stated), 7.70.
Still for that read-out and setting: the result for `CCC(C1CC1)n1nc(C)nc(Nc2cc(C)c(C#N)cc2C)c1=O` (configuration not stated) reads 8.03.
Still for that read-out and setting: the result for `CCC(C1CC1)n1nc(C)nc(Nc2c(Cl)cc(OC(F)F)cc2Cl)c1=O` (configuration not stated) reads 8.68.
Consider `COCC(C1CC1)n1nc(C)nc(Nc2c(Cl)cc(OC(F)(F)F)cc2Cl)c1=O` (configuration not stated), for which the pIC50 is 7.96.
On the same count and under the same terms, the result for `CCC(C1CC1)n1nc(C)nc(Nc2cc(OC)c(C#N)cc2C)c1=O` (configuration not stated) reads 7.89; that for `COC[C@@H](C1CC1)n1nc(C)nc(Nc2c(Cl)cc(OC)cc2Cl)c1=O`, 7.16; that for `Cc1nc(Nc2c(Cl)cc(S(C)(=O)=O)cc2Cl)c(=O)n(C(C)C2CC2)n1` (configuration not stated), 7.70.
Compound `COc1ccc(Nc2nc(C)nn([C@H](C)C3CC3)c2=O)c(C(F)(F)F)n1` had a negative logarithm of the IC50 (pIC50) of 8.46.
The same measure, in the same setting: the result for `CCOc1ccc(Nc2nc(C)nn([C@@H](C)C3CC3)c2=O)c(C(F)(F)F)n1` reads 7.64.
The compound `CCOc1cc(C)c(Nc2nc(C)nn(C(C)C3CC3)c2=O)cc1C` (configuration not stated) showed a pIC50 of 7.55.
Consider `Cc1nc(Nc2c(Cl)cc(C#N)c(Cl)c2Cl)c(=O)n(C(C)C2CC2)n1` (configuration not stated), for which the negative-log IC50 (pIC50) is 8.00.
Still for that read-out and setting: the result for `Cc1nc(Nc2c(Cl)cc(C(F)(F)F)cc2Cl)c(=O)n(C(C)C2CC2)n1` (configuration not stated) reads 7.85; that for `COc1nc(C)c(Nc2nc(C)nn(C(C)C3CC3)c2=O)c(OC)n1` (configuration not stated), 5.96.
Still for that read-out and setting: the result for `COc1ccc(Nc2nc(C)nn(C(C)C3CC3)c2=O)c(C(F)(F)F)n1` (configuration not stated) reads 8.17.
The same measure, in the same setting: the result for `COC[C@H](C1CC1)n1nc(C)nc(Nc2ccc(OC)nc2C(F)(F)F)c1=O` reads 7.82; that for `Cc1nc(Nc2cc(C)c(C#N)cc2C)c(=O)n(C(C)C2CC2)n1` (configuration not stated), 7.22.
On to `COC[C@H](C1CC1)n1nc(C)nc(Nc2c(Cl)cc(OC(F)F)cc2Cl)c1=O`, for which the pIC50 was 8.36.
Compound `Cc1nc(Nc2cc(C(F)(F)F)c(C#N)cc2Cl)c(=O)n(C(C)C2CC2)n1` (configuration not stated) gave a pIC50 of 5.48.
Still for that read-out and setting: the result for `CCC(C1CC1)n1nc(C)nc(Nc2cc(C)c(OC)nc2C)c1=O` (configuration not stated) reads 8.19.
In turn, `CCOc1ccc(Nc2nc(C)nn(C(CC)C3CC3)c2=O)c(C(F)(F)F)n1` (configuration not stated) showed a pIC50 of 8.44.
The same measure, in the same setting: the result for `CCOc1ccc(Nc2nc(C)nn(C(C)C3CC3)c2=O)c(C(F)(F)F)n1` (configuration not stated) reads 7.92; that for `COC[C@H](C1CC1)n1nc(C)nc(Nc2c(Cl)cc(OC)cc2Cl)c1=O`, 8.14; that for `COc1cc(Cl)c(Nc2nc(C)nn([C@@H](C)C3CC3)c2=O)c(Cl)c1`, 8.12.
The same measure, in the same setting: the result for `COCC(C1CC1)n1nc(C)nc(Nc2c(C)cc(OC)cc2C)c1=O` (configuration not stated) reads 7.29.
In turn, `COCC(C1CC1)n1nc(C)nc(Nc2c(Cl)cc(OC)cc2Cl)c1=O` (configuration not stated) gave a pIC50 of 8.20.
Still for that read-out and setting: the result for `Cc1cc(C)c(Nc2nc(C)nn(C(C)C3CC3)c2=O)c(C)c1` (configuration not stated) reads 7.72.
Still for that read-out and setting: the result for `COC[C@@H](C1CC1)n1nc(C)nc(Nc2ccc(OC)nc2C(F)(F)F)c1=O` reads 8.64; that for `CCOc1ccc(Nc2nc(C)nn([C@H](COC)C3CC3)c2=O)c(C(F)(F)F)n1`, 7.57; that for `Cc1nc(Nc2c(Cl)cc(C(F)(F)F)nc2Cl)c(=O)n(C(C)C2CC2)n1` (configuration not stated), 6.59.
The same measure, in the same setting: the result for `CCC(C1CC1)n1nc(C)nc(Nc2ccc(OC)nc2C(F)(F)F)c1=O` (configuration not stated) reads 8.43; that for `COc1cc(Cl)c(Nc2nc(C)nn([C@H](C)C3CC3)c2=O)c(Cl)c1`, 8.08; that for `COc1cc(Cl)c(Nc2nc(C)nn(C(C)C3CC3)c2=O)c(Cl)c1` (configuration not stated), 7.82.
For the compound `COCC(C1CC1)n1nc(C)nc(Nc2c(Cl)cc(OC(F)F)cc2Cl)c1=O` (configuration not stated), the pIC50 was 8.20.
The same measure, in the same setting: the result for `CCOc1ccc(Nc2nc(C)nn([C@H](C)C3CC3)c2=O)c(C(F)(F)F)n1` reads 8.07; that for `CCOc1ccc(Nc2nc(C)nn(C(COC)C3CC3)c2=O)c(C(F)(F)F)n1` (configuration not stated), 8.52.
On the same count and under the same terms, the result for `COC[C@H](C1CC1)n1nc(C)nc(Nc2cc(C)c(OC(F)F)nc2C)c1=O` reads 8.19; that for `COc1cc(Nc2nc(C)nn(C(C)C3CC3)c2=O)c(C)cc1C#N` (configuration not stated), 7.03.
The same measure, in the same setting: the result for `COc1cc(C)c(Nc2nc(C)nn(C(C)C3CC3)c2=O)c(C)c1` (configuration not stated) reads 7.17; that for `COc1ccc(Nc2nc(C)nn([C@@H](C)C3CC3)c2=O)c(C(F)(F)F)n1`, 7.92; that for `Cc1nc(Nc2c(Cl)cc(OC(F)F)cc2Cl)c(=O)n([C@@H](C)C2CC2)n1`, 8.14.
Compound `CCC(C1CC1)n1nc(C)nc(Nc2cc(C)c(OC)cc2C)c1=O` (configuration not stated) showed a pIC50 of 9.05.
The same measure, in the same setting: the result for `Cc1nc(Nc2cc(Cl)c(C#N)cc2Cl)c(=O)n(C(C)C2CC2)n1` (configuration not stated) reads 6.57.
Regarding `CCOc1ccc(Nc2nc(C)nn([C@@H](COC)C3CC3)c2=O)c(C(F)(F)F)n1`, the pIC50 was 8.62.
Still for that read-out and setting: the result for `CCC(C1CC1)n1nc(C)nc(Nc2cc(C)c(OC)nc2C(F)(F)F)c1=O` (configuration not stated) reads 8.57; that for `COc1nc(C)c(Nc2nc(C)nn(C(C)C3CC3)c2=O)cc1C` (configuration not stated), 7.59; that for `COCC(C1CC1)n1nc(C)nc(Nc2c(Cl)cc(C(F)(F)F)cc2Cl)c1=O` (configuration not stated), 7.96.

For a further data set, the system named is Liver microsomes. Briefly: Metabolic stability in human liver microsome assessed as compound remaining. The class given is ADME. A general note: Liver microsomes are vesicles of endoplasmic reticulum, rich in cytochrome P450 enzymes.
As to `COc1ccc(Nc2nc(C)nn([C@H](C)C3CC3)c2=O)c(C(F)(F)F)n1`, the Stability amounted to 85%.
Turning to `Cc1cn([C@H](C)C2CC2)c(=O)c(Nc2c(Cl)cc(OC(F)F)cc2Cl)n1`, the Stability is on record as 71%.

In the next data set the test system is Liver microsomes. Briefly: Metabolic stability in rat liver microsome assessed as compound remaining. The class given is ADME.
Turning to `COc1ccc(Nc2nc(C)nn([C@H](C)C3CC3)c2=O)c(C(F)(F)F)n1`, the Stability amounted to 37%.
The same measure, in the same setting: the result for `Cc1cn([C@H](C)C2CC2)c(=O)c(Nc2c(Cl)cc(OC(F)F)cc2Cl)n1` reads 12%.

The next data set deals with T2, Corticotropin-releasing factor receptor 1 (Rattus norvegicus) (UniProt P35353).
T2 sequence (whole entry): T1 sequence (P35353 whole entry)
The experiment in a line: Displacement of [125]sauvagin from CRF1 receptor in rat parietal cortex.
In turn, `CCOc1ccc(Nc2nc(C)nn(C(COC)C3CC3)c2=O)c(C(F)(F)F)n1` (configuration not stated) displayed an Activity of 46%.
The same measure, in the same setting: the result for `CCC(C1CC1)n1nc(C)nc(Nc2cc(C)c(OC)cc2C)c1=O` (configuration not stated) reads 64%.
